Measured values: ChEMBL document CHEMBL4152356, “Amphipathic sulfonamidobenzamides mimicking small antimicrobial marine natural products; investigation of antibacterial and anti-biofilm activity against antibiotic resistant clinical isolates” (Bioorg Med Chem, 2018)

Assays:
Staphylococcus aureus [1] = experiment: Antibacterial activity against Staphylococcus aureus ATCC 9144 after 48 hrs by microdilution method; assay type: functional; conditions: ATCC 9144, 48 h
Method in brief: (§1)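 Broth microdilution (CLSI M07-A9, modified) in Mueller-Hinton broth; inoculum about 2.5-3 × 10^4 cells/ml mixed 1:1 with serial compound dilutions. Stock solutions in up to 100% DMSO, final DMSO ≤1%. Incubated 35 °C for 48 h.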

[2] = system: Staphylococcus epidermidis; experiment: Antibacterial activity against methicillin resistant Staphylococcus epidermidis RP62A ATCC 35984/CCUG 31568 after 48 hrs by microdilution method; assay type: functional; conditions: RP62A ATCC 35984/CCUG 31568, 48 h
Method in brief: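 Broth microdilution (modified CLSI M07-A9) against the MRSE reference strain. Inoculum of about 2.5-3 × 10^4 cells/ml in Mueller-Hinton broth mixed 1:1 with serial compound dilutions; final DMSO ≤1%. Incubated 35 °C, 48 h.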

Bacillus subtilis = experiment: Antibacterial activity against Bacillus subtilis 168 ATCC 23857 after 48 hrs by microdilution method; assay type: functional; conditions: subsp. subtilis str. 168 ATCC 23857, 48 h; method in brief: as §1
[3] = system: Corynebacterium glutamicum; experiment: Antibacterial activity against Corynebacterium glutamicum ATCC 13032 after 48 hrs by microdilution method; assay type: functional; conditions: ATCC 13032, 48 h; method in brief: as §1
Escherichia coli [4] = experiment: Antibacterial activity against Escherichia coli ATCC 25922 after 48 hrs by microdilution method; assay type: functional; conditions: ATCC 25922, 48 h; method in brief: as §1
Pseudomonas aeruginosa [5] = experiment: Antibacterial activity against Pseudomonas aeruginosa PAO1 DSM 19880 ATCC 15692 after 48 hrs by microdilution method; assay type: functional; conditions: PAO1 DSM 19880 ATCC 15692, 48 h; method in brief: as §1
Erythrocyte = experiment: Hemolytic activity against human RBC measured after 1 hr; assay type: cell-based
Method in brief: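 Washed human RBCs from a healthy donor (heparinized) at 10% in PBS pH 7.4, mixed 9:1 with serial compound dilutions, 37 °C for 1 h. Baseline set by 0.5% DMSO in 50% PBS, 100% lysis by 0.05% Triton X-100. EC50 is the concentration giving 50% lysis.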

MRC5 = experiment: Cytotoxicity against human MRC5 cells after 72 hrs by MTS assay; assay type: cell-based; conditions: MRC5, 72 h
Method in brief: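 MRC-5 lung fibroblasts in DMEM with 10% FBS, 37 °C, 5% CO2; seeded at 4000 cells/well, adhered 24 h, medium replaced. Two-fold dilutions up to 100 µg/ml for 72 h, then MTS for 1 h and absorbance at 485 nm. Controls were 1% DMSO (negative) and 0.5% Triton X-100 (positive). EC50 is the concentration giving 50% inhibition of survival.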

[6] = Selectivity index, ratio of EC50 for human RBC to MIC for methicillin resistant Staphylococcus epidermidis RP62A ATCC 35984/CCUG 31568; assay type: toxicity; conditions: human red blood cells (RBC), read-out: Selectivity Index
Method in brief: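 SI = hemolytic EC50 / MRSE MIC. Hemolysis: washed human RBCs (heparinized blood, healthy adult donor) at 10% in PBS pH 7.4, mixed 9:1 with serial compound dilutions, 37 °C for 1 h. 0.05% Triton X-100 set 100% lysis, 0.5% DMSO set baseline. MIC from MHB microdilution, 35 °C, […].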

[7] = system: Staphylococcus epidermidis; experiment: Antibiofilm activity against Staphylococcus epidermidis RP62A ATCC 35984/CCUG 31568 incubated for 24 +/- 2 hrs by crystal violet staining based assay; assay type: functional
Method in brief: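 Mature S. epidermidis RP62A biofilms: filtered overnight TSB culture adjusted to 2 McFarland, diluted in TSB with 1% glucose to about 6 × 10^6 CFU/ml, grown 24 ± 2 h at 37 °C static, then PBS-washed. Compounds in 50% TSBglu added for 24 ± 2 h at 37 °C. Biomass given as % of untreated control; ≥90% eradication threshold. Compounds tested at 2x, 5x and 10x MIC, 4-8 parallels on 2-3 plates, highest and lowest values excluded.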

Staphylococcus aureus [8] = experiment: Antibacterial activity against Staphylococcus aureus clinical isolates after 24 hrs by microdilution method; assay type: functional
Method in brief: (§2)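 Clinical isolate screen by broth microdilution with about 1-1.2 × 10^6 cells/ml and 24 h incubation. MIC is the lowest concentration with no growth. For isolate collections, MIC90 is the MIC inhibiting ≥90% of isolates. Multidrug resistance was defined as resistance to at least […] antimicrobial class.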

Enterococcus sp. = experiment: Antibacterial activity against Enterococcus sp. clinical isolates after 24 hrs by microdilution method; assay type: functional; method in brief: as §2
Escherichia coli [9] = experiment: Antibacterial activity against Escherichia coli clinical isolates after 24 hrs by microdilution method; assay type: functional; method in brief: as §2
Pseudomonas aeruginosa [10] = experiment: Antibacterial activity against Pseudomonas aeruginosa clinical isolates after 24 hrs by microdilution method; assay type: functional; method in brief: as §2
Klebsiella pneumoniae = experiment: Antibacterial activity against Klebsiella pneumoniae clinical isolates after 24 hrs by microdilution method; assay type: functional; method in brief: as §2

Row | Compound | MIC (Staphylococcus aureus [1]) | MIC [2] | MIC (Bacillus subtilis) | MIC [3] | MIC (Escherichia coli [4]) | MIC (Pseudomonas aeruginosa [5]) | EC50 (Erythrocyte) | EC50 (MRC5) | selectivity ratio [6] | MBIC=>90 [7] | MIC (Staphylococcus aureus [8]) | MIC (Enterococcus sp.) | MIC (Escherichia coli [9]) | MIC (Pseudomonas aeruginosa [10]) | MIC (Klebsiella pneumoniae)
1 | CC(C)(C)c1cc(C(C)(C)C)cc(S(=O)(=O)N2CCC(C(=O)NCCNC(=N)N)CC2)c1.Cl | 16 µg/mL | 16 µg/mL | 16 µg/mL | 4 µg/mL | 64 µg/mL | 128 µg/mL | 124 µg/mL | > 100 µg/mL | 8 | 80 µg/mL |  |  |  |  | 
2 | CC(C)(C)c1cc(C(C)(C)C)cc(S(=O)(=O)Nc2cccc(C(=O)NCCNC(=N)N)c2)c1.Cl | 8 µg/mL | 8 µg/mL | 8 µg/mL | 4 µg/mL | 32 µg/mL | 32 µg/mL | 92 µg/mL | > 100 µg/mL | 12 | 40 µg/mL | 8 µg/mL | 32 µg/mL | 64 µg/mL | 64 µg/mL | 128 µg/mL
3 | Cl.N=C(N)NCCNC(=O)c1ccc(NS(=O)(=O)c2ccc3ccccc3c2)cc1 | 64 µg/mL | 32 µg/mL | 64 µg/mL | 32 µg/mL | > 128 µg/mL | > 128 µg/mL | > 128 µg/mL | > 100 µg/mL | > 4 | 160 µg/mL | 128 µg/mL | > 128 µg/mL | > 128 µg/mL | > 128 µg/mL | > 128 µg/mL
4 | CC(C)(C)c1cc(C(C)(C)C)cc(S(=O)(=O)Nc2ccc(C(=O)NCCN)cc2)c1.Cl | 32 µg/mL | 32 µg/mL | 16 µg/mL | 8 µg/mL | 64 µg/mL | 64 µg/mL | 63 µg/mL | 25 µg/mL | 2 |  |  |  |  |  | 
5 | CC(C)(C)c1cc(C(C)(C)C)cc(S(=O)(=O)Nc2ccc(CC(=O)NCCN)cc2)c1.Cl | 32 µg/mL | 16 µg/mL | 16 µg/mL | 16 µg/mL | 64 µg/mL | 64 µg/mL | 73 µg/mL | 20 µg/mL | 5 |  |  |  |  |  | 
6 | CN(c1ccc(C(=O)NCCN)cc1)S(=O)(=O)c1cc(C(C)(C)C)cc(C(C)(C)C)c1.Cl | 16 µg/mL | 16 µg/mL | 8 µg/mL | 16 µg/mL | 16 µg/mL | 32 µg/mL | 53 µg/mL | 5 µg/mL | 3 |  |  |  |  |  | 
7 | Cc1cc(C(=O)NCCNC(=N)N)ccc1NS(=O)(=O)c1cc(C(C)(C)C)cc(C(C)(C)C)c1.Cl | 8 µg/mL | 4 µg/mL | 8 µg/mL | 4 µg/mL | 32 µg/mL | > 128 µg/mL | 104 µg/mL | 56 µg/mL | 26 | 40 µg/mL | 8 µg/mL | 32 µg/mL | 64 µg/mL | 64 µg/mL | > 128 µg/mL
8 | CC(C)(C)c1cc(C(C)(C)C)cc(S(=O)(=O)N2CCC[C@H]2C(=O)NCCNC(=N)N)c1.Cl | 64 µg/mL | 32 µg/mL | 32 µg/mL | 8 µg/mL | > 128 µg/mL | 128 µg/mL | > 128 µg/mL | > 100 µg/mL | > 4 |  |  |  |  |  | 
9 | CN(c1ccc(C(=O)NCCNC(=N)N)cc1)S(=O)(=O)c1cc(C(C)(C)C)cc(C(C)(C)C)c1.Cl | 4 µg/mL | 4 µg/mL | 4 µg/mL | 2 µg/mL | 32 µg/mL | 16 µg/mL | 45 µg/mL | 36 µg/mL | 11 | 40 µg/mL | 4 µg/mL | 32 µg/mL | 32 µg/mL | 16 µg/mL | 64 µg/mL
10 | CC(C)(C)c1cc(C(=O)Nc2ccccc2C(=O)NCCNC(=N)N)cc(C(C)(C)C)c1.Cl |  |  |  |  |  |  |  | 22 µg/mL |  |  |  |  |  |  | 
11 | CC(C)(C)c1cc(C(C)(C)C)cc(S(=O)(=O)NCc2ccc(C(=O)NCCNC(=N)N)cc2)c1.Cl | 16 µg/mL | 8 µg/mL | 8 µg/mL | 4 µg/mL | 32 µg/mL | 32 µg/mL | 113 µg/mL | > 100 µg/mL | 14 | 80 µg/mL | 16 µg/mL | 64 µg/mL | 128 µg/mL | 64 µg/mL | 128 µg/mL
12 | CC(C)(C)c1cc(C(C)(C)C)cc(S(=O)(=O)Nc2cccc(C(=O)NCCN)c2)c1.Cl | 16 µg/mL | 8 µg/mL | 8 µg/mL | 8 µg/mL | 32 µg/mL | 64 µg/mL | 58 µg/mL | 16 µg/mL | 7 |  |  |  |  |  | 
13 | CC(C)(C)c1cc(C(C)(C)C)cc(S(=O)(=O)NCc2ccc(C(=O)NCCN)cc2)c1.Cl | 32 µg/mL | 16 µg/mL | 8 µg/mL | 8 µg/mL | 32 µg/mL | 32 µg/mL | 92 µg/mL | 20 µg/mL | 6 |  |  |  |  |  | 
14 | CC(C)(C)c1cc(C(C)(C)C)cc(S(=O)(=O)Nc2cc3ccccc3cc2C(=O)NCCN)c1.Cl | 4 µg/mL | 4 µg/mL | 4 µg/mL | 2 µg/mL | 8 µg/mL | 32 µg/mL | 21 µg/mL | 22 µg/mL | 5 |  | 8 µg/mL | 8 µg/mL | 32 µg/mL | 32 µg/mL | 128 µg/mL
15 | CN(c1ccc(C(=O)NCCCN)cc1)S(=O)(=O)c1cc(C(C)(C)C)cc(C(C)(C)C)c1.Cl | 16 µg/mL | 16 µg/mL | 8 µg/mL | 8 µg/mL | 16 µg/mL | 32 µg/mL | 28 µg/mL | 9 µg/mL | 2 |  |  |  |  |  | 
16 | Cc1cc(C)cc(S(=O)(=O)Nc2ccc(C(=O)NCCNC(=N)N)cc2)c1.Cl | 128 µg/mL | 64 µg/mL | 64 µg/mL | 64 µg/mL | > 128 µg/mL | > 128 µg/mL | > 128 µg/mL | > 100 µg/mL | > 2 |  |  |  |  |  | 
17 | CC(C)(C)c1cc(C(C)(C)C)cc(S(=O)(=O)Nc2ccccc2C(=O)NCCN)c1.Cl | 32 µg/mL | 32 µg/mL | 32 µg/mL | 16 µg/mL | 64 µg/mL | 128 µg/mL | 56 µg/mL | 10 µg/mL | 2 |  | 32 µg/mL | 32 µg/mL | 128 µg/mL | 128 µg/mL | 128 µg/mL
18 | CN(c1cccc(C(=O)NCCN)c1)S(=O)(=O)c1cc(C(C)(C)C)cc(C(C)(C)C)c1.Cl | 16 µg/mL | 16 µg/mL | 8 µg/mL | 8 µg/mL | 16 µg/mL | 32 µg/mL | 26 µg/mL | 10 µg/mL | 2 |  |  |  |  |  | 
19 | CC(C)(C)c1cc(C(C)(C)C)cc(S(=O)(=O)Nc2ccccc2C(=O)NCCNC(=N)N)c1.Cl | 4 µg/mL | 8 µg/mL | 8 µg/mL | 4 µg/mL | 32 µg/mL | 64 µg/mL | 77 µg/mL | 42 µg/mL | 10 |  | 8 µg/mL | 32 µg/mL | 64 µg/mL | 32 µg/mL | 128 µg/mL
